Source: PubChem (Sanford-Burnham Center for Chemical Genomics)
Most compounds without a hit are left out; they make up all but 2.3% or so of the library.
SKN-1 block = blocks SKN-1 activity in C. elegans | C. elegans VP596 Pgst-4::GFP/RFP ratio, acrylamide-induced, 24 h | inhibition, % at 21.8 µM | AID 624304 | hit rate 0.49% among 360,000;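 active means interference check ratio from 0.5 to 1.5 plus GFP to RFP signal ratio inhibition reaching or exceeding a fixed threshold, cut at about 30% in these data, passing the limit was not always enough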
MT1-MMP act inh = MT1-MMP (human) activation inhibition; P50281; AID 651647; HT1080 RFP-PRO-GFP cells, GFP/RFP ratio fluorescence, overnight; percent of plate control window, DMSO zero; hit rate 0.061% among 360,000; GFP/RFP ratio change, % at 20 µM;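 active means GFP/RFP ratio change of at least 30% with cell ATP level not reduced by more than half and red fluorescence within 50% of control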
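Assay system: HT1080 RFP-PRO-GFP cells. Benchmarks: DMSO vehicle wells and RFP-L50D-GFP reporter cell wells. Times: overnight cell settling, then overnight compound exposure, 37 °C, 5% CO2. Compound: 20 µM single dose, 1% DMSO. Read-out basis: GFP/RFP fluorescence ratio.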
ATG4B inh = inhibitors of human ATG4B cysteine protease. Q9Y4P1. ATG4B cleavage of LC3-PLA2, NBD-HPC fluorescence, 1 h. inhibition, % at 8.33 µM. hit rate 0.51% among 340,000. AID 504462; in the data active means inhibition above about 40%
Target sequence (Q9Y4P1 whole entry, looked up): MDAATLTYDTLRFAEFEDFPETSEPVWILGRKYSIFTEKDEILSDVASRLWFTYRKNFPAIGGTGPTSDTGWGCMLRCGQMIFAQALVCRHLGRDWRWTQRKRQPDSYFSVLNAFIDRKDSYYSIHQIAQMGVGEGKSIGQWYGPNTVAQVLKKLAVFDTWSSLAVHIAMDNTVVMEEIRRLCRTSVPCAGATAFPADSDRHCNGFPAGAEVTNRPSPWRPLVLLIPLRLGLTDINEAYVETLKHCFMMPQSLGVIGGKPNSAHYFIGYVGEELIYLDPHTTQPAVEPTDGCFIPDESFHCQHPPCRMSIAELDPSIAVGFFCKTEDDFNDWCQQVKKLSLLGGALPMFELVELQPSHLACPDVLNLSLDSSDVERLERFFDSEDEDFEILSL
MPTP block = blocks calcium-induced mitochondrial swelling | isolated mouse mitochondria, Ca2+ swelling absorbance, 30 min | hit rate 1.4% among 360,000 | inhibition, % at 10 µM;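 active means inhibition of 50% or more, scaled per plate between neutral and stimulator controls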;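 further: 0% = DMSO wells given calcium and 100% = 1 mM EGTA wells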
MPTP counter = membrane potential counter-screen of mitochondrial pore inhibitors; shares compounds with MPTP block; isolated mitochondria, Rhodamine 123 fluorescence; inhibition, % at 10 µM; AID 624504; hit rate 78% among 5,000; in the data active means inhibition above about 22%;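 further: 0% = DMSO vehicle and 100% = positive control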
MPTP swell DR = dose response confirmation of mitochondrial permeability transition pore inhibitors; shares compounds with MPTP block; isolated mitochondria swelling, absorbance; IC50, µM; hit rate 58% among 780; AID 651561; in the data active means IC50 below about 20 µM
MPTP counter DR = MPTP inhibitor counter-screen activity, dose response; shares compounds with MPTP block; isolated mitochondria counterscreen, fluorescence read-out; IC50, µM; hit rate 49% among 780; in the data active means IC50 below about 80 µM
* = called active by the depositor; i = inactive; . = no result given.

SMILES | SKN-1 block | MT1-MMP act inh | ATG4B inh | MPTP block | MPTP counter | others
Cc1c(C(=O)Nc2cccc([N+](=O)[O-])c2)csc1-c1ccccc1 | -17.7 | -3.9 | -2.2 | 84.6* | 89.0*
Cc1n[nH]c(=O)c2c(NC(=O)CSc3nn(-c4ccc(F)cc4)c(=S)s3)oc(C)c12 | 17.2 | -5.9 | -19.4 | 86.8* | 84.2*
O=C(NCc1nc(-c2ccc(C(F)(F)F)cc2)no1)Nc1ccc(OC(F)(F)F)cc1 | -15.8 | 0.8 | -7.6 | 77.7* | 74.2*
COc1ccc(Cn2c(=O)oc3ccc(C)cc32)cc1OC | -3.8 | 4.1 | -1.3 | 72.4* | 35.3*
CN1CCN(c2ncnc3c2[nH]c2ccc(F)cc23)CC1 | 2.0 | -1.0 | 1.4 | -5.6 | .
COC(/C(=N/O)c1ccc(Cl)cc1)c1ccccc1 (stereo unspecified) | 7.9 | -0.8 | 6.9 | 68.2* | 75.9*
CCCCCCCCCC(=O)O | 0.8 | 3.5 | -11.1 | 0.2 | .
Cc1cccc(N(C)S(=O)(=O)c2ccc3[nH]cc(C(=O)N4CCOCC4)c(=O)c3c2)c1 | 27.2 | 0.9 | 4.1 | 1.2 | .
Cc1cc(-c2csc(NC(=O)c3ccc(=O)[nH]c3)n2)c(C)n1Cc1ccco1 | -5.6 | -1.5 | -6.2 | 2.2 | .
CC(=O)Nc1ccc(S(=O)(=O)Nc2nc3ccccc3nc2Nc2cccc(O)c2)cc1 | 8.3 | 1.2 | 0.6 | 2.0 | .
COc1cc(C(O)c2nc(-c3cc(F)cc(F)c3)cs2)ccc1F (stereo unspecified) | 26.3 | -1.5 | . | 4.2 | .
COc1ccc(-c2cc(C(=O)NCC(c3ccco3)N(C)C)c3ccccc3n2)cc1OC (stereo unspecified) | -10.3 | 0.1 | -8.5 | -1.8 | .
CCOc1ccc(S(=O)(=O)Nc2cnc3ccccc3c2)cc1 | 16.0 | 0.3 | -1.8 | 87.2* | 89.9*
Clc1ccc2[nH]cc(-c3nnnn3-c3ccc4ccccc4c3)c2c1 | 14.0 | -7.5 | -8.7 | 83.7* | 77.4*
CCN(CC)C(=O)CSc1nc2ccccc2c(=O)n1-c1cccc(OC)c1 | -4.0 | 9.6 | -7.5 | 0.7 | .
CCC(C)Sc1ccc(-c2nc3cnccn3c2NC2CCCCC2)cc1 (stereo unspecified) | 15.1 | -28.7 | 0.7 | 1.9 | .
O=c1[nH]nc(SCc2nnc(-c3cccc(Cl)c3)o2)n1C1CCCCC1 | -2.5 | -1.1 | 10.4 | 72.7* | 33.0*
O=C(N/N=C/c1ccc(Sc2nc3ccccc3[nH]2)o1)c1ccncc1 | 4.4 | 1.1 | -14.8 | 26.0 | .
COc1cc(C(O)c2nc(-c3cc4ccccc4o3)cs2)ccc1F (stereo unspecified) | 9.6 | -8.4 | . | 59.2* | 80.2*
Cc1cc(-c2cc(C(=O)NCc3ccccc3)on2)nc(NC2CCCC2)n1 | 7.2 | 6.6 | -3.8 | 0.0 | .
CC1=NN(c2ccc([N+](=O)[O-])cc2)C(=O)/C1=C\N(C)C | -2.0 | 3.9 | -7.1 | 99.4* | 13.0
CCOc1cc(NC(=S)Nc2ccc(Cl)cc2)c(OCC)cc1NC(C)=O | 4.5 | 0.4 | 3.7 | 73.3* | 99.5*
COc1ccc(NS(=O)(=O)c2ccc(N3CCCC3=O)cc2)cn1 | 1.2 | -8.7 | -0.8 | 0.1 | .
CC(C)c1ccc(-c2cc(C(=O)N3N=C(C(F)F)CC3(O)C(F)F)c3ccccc3n2)cc1 (stereo unspecified) | -3.7 | 3.9 | 12.5 | 76.7* | 96.7*
O=C(Nc1cccc(C(F)(F)F)c1)n1cc(-c2ccccn2)c(N2CCOCC2)n1 | 1.3 | -2.5 | -3.8 | 86.5* | 96.0*
SMILES | SKN-1 block | MT1-MMP act inh | ATG4B inh | MPTP block | MPTP counter | others
[N-]=[N+]=NC(c1ccccc1)C(NC(=O)c1cc(C(F)(F)F)cc(C(F)(F)F)c1)c1ccccc1 (stereo unspecified) | -7.1 | -21.2 | . | 68.3* | 103.2*
Cc1cc2cc(CNC(=O)c3ccc(S(=O)(=O)N4CCOCC4)cc3)ccc2n1C | 44.7 | 35.2 | -11.7 | 2.1 | .
CCNC(=O)C12CCC(C)(c3nc4cc(C)c(C)cc4nc31)C2(C)C (stereo unspecified) | 5.6 | -3.3 | -13.8 | -0.8 | .
COc1cc(C(O)c2nc(-c3ccc(N(C)C)cc3)cs2)ccc1F (stereo unspecified) | 12.3 | -7.9 | . | 63.9* | 65.7*
CN1CCN(CC(=O)Nc2sc3c(c2C(=O)Nc2ccccc2)CCCC3)CC1 | 8.7 | 1.8 | -11.0 | -1.0 | .
Cc1nnc(SCC(=O)NC2CCCC2)n1-c1ccccc1 | 0.2 | 0.0 | -6.1 | -1.3 | .
Cc1cccc(C)c1NC(=O)C[N+](C)(C)CC(O)COc1cccc2ccccc12 (stereo unspecified) | -14.6 | -0.8 | -1.1 | 81.1* | -20.4 | MPTP swell DR=3.27*;MPTP counter DR=50.5*
Fc1cc(NCc2ccccc2)nc(NCc2ccccc2)n1 | 21.9 | 4.5 | 38.3 | 3.3 | .
O=C(O)CCCCNCc1ccccc1 | 11.5 | 1.1 | -8.0 | -0.1 | .
Cc1ccc(Nc2nc(-c3ccccc3)cs2)nc1 | 25.2 | -0.8 | 1.7 | 0.8 | .
N#C/C(=C/c1ccc(Sc2nc3ccccc3[nH]2)o1)c1cccc(Br)c1 | -18.2 | -22.7 | -11.6 | 83.6* | 98.1*
Cc1cc(C)c(C#N)c(SCCS(=O)(=O)c2ccc(C(C)(C)C)cc2)n1 | -32.3 | -3.9 | 0.4 | 60.8* | 20.4*
Cc1ccc2[nH]c3c(N4CCc5ccccc5C4)ncnc3c2c1 | -6.9 | 7.9 | 29.6 | 105.6* | 92.6*
CCOc1ccccc1OCCCC(=O)N1CCN(S(=O)(=O)c2ccc(C)cc2C)CC1 | 3.4 | -5.9 | -18.5 | -2.3 | .
Cc1ccc(NC(=O)CN(c2ccc(Cl)cc2)S(=O)(=O)c2cc([N+](=O)[O-])ccc2Cl)cc1 | 0.6 | -0.5 | -11.1 | 13.1 | .
CCOc1ccc(NC(=O)Nc2nc(SCC)ns2)cc1 | 21.7 | -2.3 | -3.9 | 96.8* | 79.4*
O=C1/C(=C/c2cccc(Br)c2)SC(=S)N1/N=C/c1cc([N+](=O)[O-])ccc1O | -3.3 | 4.2 | 7.5 | 60.8* | 12.4 | MPTP swell DR=15.3*;MPTP counter DR=<2.5*
CCOC(=O)c1oc2ccc(Br)cc2c1NC(=O)CN1CCN(C)CC1 | 21.7 | -4.3 | -1.0 | 69.4* | -5.9
COc1ccc(C2CC2/C(=N/O)c2ccccc2)cc1 (stereo unspecified) | -6.5 | 0.6 | 5.0 | -1.5 | .
CC(C)[C@H](NS(=O)(=O)c1ccccc1)C(=O)OCc1cc([N+](=O)[O-])cc2c1OCOC2 | 26.1 | 3.1 | 1.3 | -2.8 | .
CCOC(=O)c1c(NC(=O)CSc2nc3ccccc3s2)sc(C(C)=O)c1C | 17.4 | -11.3 | -16.8 | 85.7* | 50.1*
CC1=C/C(=C\c2ccc(Br)o2)C(=O)O1 | -2.7 | 0.9 | 4.4 | -0.4 | .
CC(NC(=O)CCNS(=O)(=O)c1cccc2nonc12)c1ccccc1 (stereo unspecified) | -4.0 | 2.5 | 2.8 | -0.6 | .
Fc1ccc(NC(=S)N2CCN(c3cccc(C(F)(F)F)c3)CC2)cc1 | -2.3 | 3.5 | -1.4 | 100.8* | 74.5*
CCCN1CCN(C(=O)Nc2cccc(C(F)(F)F)c2)CC1 | 1.7 | 2.1 | 0.2 | 72.3* | 91.5*
C(#Cc1ccccc1)C[N+]1(CC#Cc2ccccc2)CCCC1 | 4.8 | -6.2 | -3.6 | 1.5 | .
